We go through eleven compounds from ChEMBL document CHEMBL1140812, “Synthesis of genistein derivatives and determination of their protective effects against vascular endothelial cell damages caused by hydrogen peroxide” (Bioorg Med Chem Lett, 2008).

Calls of active or inactive are those of the source. The calls are words filed in the database; no cut-off is given here.

One test deals with HUVE12. As to the kind of experiment: Protection against hydrogen peroxide-induced apoptosis in human HUVE12 cells. The class given is functional, cell-based. The method, boiled down:
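HUVE-12 cells in DMEM with 10% newborn calf serum at 37 °C, 5% CO2. Pretreated 30 min with compound (0.1, 1.0, 10.0 µM; also 0.1–10.0 µM series) or 0.02% DMSO vehicle, then 1 mM H2O2 for 24 h. Trypsinized, fixed in 70% ice-cold ethanol, stained with PI/RNase A 15 min at 37 °C; apoptosis by flow cytometry. Three independent experiments.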
Consider `COc1ccc(-c2coc3cc(OC(F)F)cc(OC)c3c2=O)cc1`, for which the outcome was Active.

Another test has as its system HUVE12. As to the kind of experiment: Reversal of hydrogen peroxide-induced LDH activity in human HUVE12 cells. The class given is functional, cell-based. The method in brief:
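HUVE-12 cells pretreated 30 min with compound (0.1–10.0 µM) or 0.02% DMSO vehicle, then 1 mM H2O2 for 24 h at 37 °C. Medium sampled before harvest; LDH activity measured by colorimetric kit as a marker of cell injury. Average of three experiments.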
`CCCOc1ccc(-c2coc3cc(OC(F)F)cc(OCCC)c3c2=O)cc1`: the result was Active. On the same count and under the same terms, to `CCCCCCCCOc1ccc(-c2coc3cc(OC(F)F)cc(OCCCCCCCC)c3c2=O)cc1` belongs “Active”; to `O=c1c(-c2ccc(O)cc2)coc2cc(OC(F)F)cc(O)c12`, “Active”; to `O=c1c(-c2ccc(OC(F)F)cc2)coc2cc(OC(F)F)cc(O)c12`, “Active”. Still for that read-out and setting: next, `CCCCCCCCCOc1ccc(-c2coc3cc(OC(F)F)cc(OCCCCCCCCC)c3c2=O)cc1`: “Active”; `COc1ccc(-c2coc3cc(OC(F)F)cc(OC)c3c2=O)cc1`: “Active”; `O=c1c(-c2ccc(OCc3ccccc3)cc2)coc2cc(OC(F)F)cc(OCc3ccccc3)c12`: “Active”. For the compound `CC(C)C/C=C/Oc1ccc(-c2coc3cc(OC(F)F)cc(O/C=C/CC(C)C)c3c2=O)cc1`, the outcome was Active. Still for that read-out and setting: to `CCOc1ccc(-c2coc3cc(OC(F)F)cc(OCC)c3c2=O)cc1` belongs “Active”; to `CCCCCCCOc1ccc(-c2coc3cc(OC(F)F)cc(OCCCCCCC)c3c2=O)cc1`, “Active”.

In the case of `O=c1c(-c2ccc(O)cc2)coc2cc(O)cc(O)c12`, the result was Active.
